This passage reports inhibition and Activity results from ChEMBL document CHEMBL4396957, “Potent bicyclic inhibitors of malarial cGMP-dependent protein kinase: approaches to combining improvements in cell potency, selectivity and structural novelty” (Bioorg Med Chem Lett, 2019).

By inhibition is commonly meant the change of the read-out against control, counted positive when it falls.

Structures are written as SMILES. Active and inactive are the calls of the source. The rule behind the calls is not given here.

The target in data set [1] is Maternal embryonic leucine zipper kinase (Homo sapiens) (UniProt Q14680). In words: Inhibition of human MELK at 1 uM relative to control.
Chain of Maternal embryonic leucine zipper kinase (Homo sapiens) (Q14680 whole entry, looked up): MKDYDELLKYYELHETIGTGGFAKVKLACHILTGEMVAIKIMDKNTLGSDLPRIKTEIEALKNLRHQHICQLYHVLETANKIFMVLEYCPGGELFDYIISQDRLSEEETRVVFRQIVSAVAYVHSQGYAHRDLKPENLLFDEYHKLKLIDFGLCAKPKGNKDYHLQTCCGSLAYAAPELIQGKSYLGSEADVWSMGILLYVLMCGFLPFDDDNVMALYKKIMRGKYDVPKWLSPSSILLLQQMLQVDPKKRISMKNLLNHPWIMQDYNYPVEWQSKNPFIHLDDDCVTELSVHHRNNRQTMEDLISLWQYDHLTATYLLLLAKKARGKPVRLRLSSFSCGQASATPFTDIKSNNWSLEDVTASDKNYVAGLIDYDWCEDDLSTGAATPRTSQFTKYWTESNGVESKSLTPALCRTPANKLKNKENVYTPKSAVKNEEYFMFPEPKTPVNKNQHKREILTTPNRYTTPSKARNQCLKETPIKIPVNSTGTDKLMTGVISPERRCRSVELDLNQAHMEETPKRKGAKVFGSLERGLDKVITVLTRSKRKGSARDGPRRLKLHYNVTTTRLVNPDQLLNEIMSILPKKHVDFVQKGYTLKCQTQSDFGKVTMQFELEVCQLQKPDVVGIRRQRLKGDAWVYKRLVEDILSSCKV
The target of data set [2] is T1, cGMP-dependent protein kinase 1 (Homo sapiens) (UniProt Q13976).
T1 sequence (whole entry): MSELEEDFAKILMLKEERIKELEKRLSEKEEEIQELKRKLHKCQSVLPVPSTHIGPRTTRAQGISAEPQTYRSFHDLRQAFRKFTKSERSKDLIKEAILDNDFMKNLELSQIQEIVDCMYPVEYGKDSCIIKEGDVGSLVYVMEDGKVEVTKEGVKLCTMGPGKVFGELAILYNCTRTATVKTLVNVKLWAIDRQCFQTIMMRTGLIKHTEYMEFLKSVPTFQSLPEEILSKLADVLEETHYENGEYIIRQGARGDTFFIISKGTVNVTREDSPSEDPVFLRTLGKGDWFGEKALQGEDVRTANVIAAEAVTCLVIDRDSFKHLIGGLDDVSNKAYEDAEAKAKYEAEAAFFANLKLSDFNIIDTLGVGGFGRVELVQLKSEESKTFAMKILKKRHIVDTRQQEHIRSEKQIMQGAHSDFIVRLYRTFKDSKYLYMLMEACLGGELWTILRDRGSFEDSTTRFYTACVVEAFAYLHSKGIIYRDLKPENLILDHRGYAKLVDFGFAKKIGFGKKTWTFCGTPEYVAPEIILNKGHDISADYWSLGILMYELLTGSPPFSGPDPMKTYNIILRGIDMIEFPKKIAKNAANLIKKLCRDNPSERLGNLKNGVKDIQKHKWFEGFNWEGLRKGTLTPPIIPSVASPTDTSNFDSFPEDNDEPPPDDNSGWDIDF
In words: Inhibition of recombinant human N-terminal His6-tagged full length PKG1beta expressed in baculovirus infected Sf21 insect cells upto 1 uM relative to control.

The target in data set [3] is T1, cGMP-dependent protein kinase 1 (Homo sapiens). In words: Inhibition of recombinant human N-terminal His6-tagged full length PKG1alpha expressed in baculovirus infected Sf21 insect cells upto 1 uM relative to control.
Data set [4] addresses Receptor-interacting serine/threonine-protein kinase 2 (Homo sapiens) (UniProt O43353). Briefly: Inhibition of human RIPK2 at 1 uM relative to control.
The test system of another data set is HepG2. Briefly: Cytotoxicity against human HepG2 cells assessed as reduction cell viability incubated for 48 hrs by CellTiter-Glo luminescent cell viability assay. In kind it is cell-based. To be noted: hepg2, 48 h. In a few lines:
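HepG2 human liver-derived cells exposed to compound for 48 h in an in vitro viability assay. […]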

Chain of Receptor-interacting serine/threonine-protein kinase 2 (Homo sapiens) (O43353 whole entry): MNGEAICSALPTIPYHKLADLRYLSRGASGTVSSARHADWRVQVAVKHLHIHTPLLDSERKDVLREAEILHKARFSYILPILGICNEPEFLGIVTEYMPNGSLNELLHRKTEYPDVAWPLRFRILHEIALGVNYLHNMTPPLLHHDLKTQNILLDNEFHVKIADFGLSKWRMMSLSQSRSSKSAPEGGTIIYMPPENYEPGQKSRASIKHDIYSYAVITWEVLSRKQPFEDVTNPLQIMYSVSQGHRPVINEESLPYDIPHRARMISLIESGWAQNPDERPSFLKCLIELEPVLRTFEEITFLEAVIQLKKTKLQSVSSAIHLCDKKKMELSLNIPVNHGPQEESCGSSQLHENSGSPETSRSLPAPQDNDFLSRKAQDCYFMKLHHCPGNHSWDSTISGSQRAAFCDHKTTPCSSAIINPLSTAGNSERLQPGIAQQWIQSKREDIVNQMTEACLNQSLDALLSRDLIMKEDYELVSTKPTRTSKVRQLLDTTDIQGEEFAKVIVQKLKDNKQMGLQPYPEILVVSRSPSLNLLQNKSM

As to `CNc1nccc(-c2c(-c3ccc(F)cc3)nc3cc(NCCN(C)C)ccn23)n1`, the inhibition in data set [1] and in data set [4] was 50 to 90% each time. In addition, the inhibition entry in data set [2] and in data set [3] was “inactive” each time.
As for `CN(C)Cc1ccn2c(-c3ccnc(N)n3)c(-c3ccc(F)cc3)nc2c1`, the figures for the inhibition in data set [1] and in data set [4] were above 90% and 50 to 90%, respectively. In addition, the inhibition result in data set [2] and in data set [3] was “inactive” throughout.
As for `CN1CCN(c2ccn3c(-c4ccnc(N)n4)c(-c4ccc(F)cc4)nc3c2)CC1`, in the data set on HepG2, the Activity entry is given as “Non-Toxic”.
Take `CN(C)Cc1ccn2c(-c3ccnc(Nc4ccc(N5CCNCC5)cc4)n3)c(C3CC3)nc2c1`: the values for the inhibition in data set [1] and in data set [4] were above 90% and 50 to 90%, respectively.
In the case of `CN1CCN(c2ccc3nc(-c4ccc(F)cc4)c(-c4ccnc(N)n4)n3c2)CC1`, the Activity entry in the data set with HepG2 is reported as “Toxic”.
